Experimental data taken from ChEMBL document CHEMBL3734648, “The synthesis of indolo[2,3-b]quinoline derivatives with a guanidine group: highly selective cytotoxic agents” (Eur J Med Chem, 2015).
Calls of active or inactive are those of the source. The rule behind the calls is not given here.

Key:
[1] = tested on: KB; test: Antiproliferative activity against human KB cells after 72 hrs by sulforhodamine B assay; assay type: functional, cell-based
[2] = tested on: A549; test: Antiproliferative activity against human A549 cells after 72 hrs by sulforhodamine B assay; assay type: functional, cell-based; settings: A549, 72 h
[3] = Induction of DNA intercalation (unknown origin) after 24 hrs by methyl green dye displacement assay
How it was run: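 Compound displaces methyl green from a DNA/methyl green complex. IC50 is the concentration giving a 50% decrease in the initial absorbance of the DNA/methyl green solution. Mean ± SD, n = 3–5.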

[4] = tested on: Candida albicans; test: Inhibition of biofilm formation of Candida albicans assessed as reduction in cell viability of biofilm after 24 hrs by XTT staining based spectrophotometry; assay type: functional; settings: read-out: ED50 (the source's name)
How it was run: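 Candida albicans biofilms grown in vitro in 96-well plates, then exposed to compounds, and biofilm cell viability determined. ED50 reported as mean ± SD, n = 3.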

[5] = tested on: MCF7; test: Antiproliferative activity against human MCF7 cells after 72 hrs by sulforhodamine B assay; assay type: functional, cell-based; settings: MCF7, 72 h
[6] = tested on: BALB/3T3; test: Cytotoxicity against mouse BALB/3T3 cells assessed as cell viability after 1 hr by sulforhodamine B assay; assay type: cell-based; settings: BALB/3T3, 1 h
[7] = tested on: LoVo; test: Antiproliferative activity against human LoVo cells after 72 hrs by sulforhodamine B assay; assay type: functional, cell-based
[8] = Hemolytic activity in human RBC after 30 mins by spectrophotometry; assay type: ADME, cell-based, Erythrocyte; settings: for Activity: erythrocyte, 0.5 h; for HC50 at 0.5 h: human red blood cells
How it was run: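 Human red blood cells incubated with compound over 10^-6 to 5×10^-4 M for 30 min at 37 °C. HC50 taken as the concentration lysing 50% of cells. Mean ± SD of three individual determinations.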

[9] = tested on: erythrocytes (Homo sapiens); test: Hemolytic activity in human erythrocytes after 30 mins by spectrophotometry
[10] = tested on: KB; test: Induction of cell cycle arrest in human KB cells assessed as accumulation at S phase at 0.25 uM after 72 hrs by propidium iodide staining based flow cytometry (reference value: 32.1 +/- 5.4%); assay type: functional
How it was run: (§1)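 KB cells exposed for 72 h at […]. Cell-cycle phase distribution (G0/G1, S, G2/M) given as mean ± SD from independent experiments. Treated cells compared with control cells by Mann–Whitney U test, significance at p ≤ 0.05.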

[11] = tested on: KB; test: Induction of apoptosis in human KB cells assessed as induction of caspase-3/7 activity at 1 uM after 72 hrs by Ac-DEVD-ACC-based fluorescence assay relative to control; assay type: functional
How it was run: (§2)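 KB cells treated for 72 h at 1.0 or 0.5. Caspase-3/7 activity measured by an enzymatic assay, normalized to protein content and expressed relative to untreated control. Significance versus control at p ≤ 0.05.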

[12] = tested on: KB; test: Induction of apoptosis in human KB cells assessed as necrotic cells at 0.5 uM after 72 hrs by Annexin V/propidium iodide staining-based flow cytometry (reference value: 3.9 +/- 0.8 %); assay type: functional
How it was run: (§3)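 Apoptosis and necrosis in KB cells after 72 h exposure at 1.0 or 0.5. Staining with annexin V (AV) and propidium iodide (PI). Cells scored as live (AV−/PI−), apoptotic (AV+/PI−) or necrotic (AV+/PI+). Values as mean ± SD, compared with control cells at p ≤ 0.05.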

[13] = tested on: KB; test: Induction of cell cycle arrest in human KB cells assessed as accumulation at G0/G1 phase at 1 uM after 72 hrs by propidium iodide staining based flow cytometry (reference value: 53.2 +/- 5.8%); assay type: functional; how it was run: as §1
[14] = tested on: KB; test: Induction of apoptosis in human KB cells assessed as apoptotic cells at 0.5 uM after 72 hrs by Annexin V/propidium iodide staining-based flow cytometry (reference value: 4.8 +/- 2.4 %); assay type: functional; how it was run: as §3
[15] = tested on: KB; test: Induction of mitochondrial membrane potential loss in human KB cells at 0.5 to 1 uM after 72 hrs by JC-1 staining based flow cytometric analysis; assay type: functional
How it was run: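 Mitochondrial membrane potential of KB cells read after 72 h exposure at 1.0 and 0.5. Fraction of cells with reduced potential compared with control cells, significance at p ≤ 0.05.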

[16] = tested on: KB; test: Induction of apoptosis in human KB cells assessed as live cells at 1 uM after 72 hrs by Annexin V/propidium iodide staining-based flow cytometry (reference value: 91.3 +/- 3.1 %); assay type: functional; how it was run: as §3
[17] = tested on: MCF7; test: Selectivity index, ratio of IC50 for mouse BALB/3T3 cells to IC50 for human MCF7 cells; assay type: functional
[18] = tested on: A549; test: Selectivity index, ratio of IC50 for mouse BALB/3T3 cells to IC50 for human A549 cells; assay type: functional
[19] = tested on: KB; test: Induction of apoptosis in human KB cells assessed as induction of caspase-3/7 activity at 0.5 uM after 72 hrs by Ac-DEVD-ACC-based fluorescence assay; assay type: functional, cell-based; how it was run: as §2
[20] = tested on: KB; test: Induction of cell cycle arrest in human KB cells assessed as accumulation at G2/M phase at 0.5 uM after 72 hrs by propidium iodide staining based flow cytometry (reference value: 14.7 +/- 1.1 %); assay type: functional; how it was run: as §1
[21] = tested on: KB; test: Induction of cell cycle arrest in human KB cells assessed as accumulation at G0/G1 phase at 0.5 uM after 72 hrs by propidium iodide staining based flow cytometry (reference value: 53.2 +/- 5.8%); assay type: functional; how it was run: as §1
[22] = tested on: KB; test: Induction of cell cycle arrest in human KB cells assessed as accumulation at S phase at 1 uM after 72 hrs by propidium iodide staining based flow cytometry (reference value: 32.1 +/- 5.4%); assay type: functional; how it was run: as §1
[23] = tested on: KB; test: Induction of cell cycle arrest in human KB cells assessed as accumulation at S phase at 0.5 uM after 72 hrs by propidium iodide staining based flow cytometry (reference value: 32.1 +/- 5.4%); assay type: functional; how it was run: as §1
[24] = tested on: KB; test: Induction of apoptosis in human KB cells assessed as live cells at 0.5 uM after 72 hrs by Annexin V/propidium iodide staining-based flow cytometry (reference value: 91.3 +/- 3.1 %); assay type: functional; how it was run: as §3
[25] = tested on: KB; test: Induction of cell cycle arrest in human KB cells assessed as accumulation at G2/M phase at 1 uM after 72 hrs by propidium iodide staining based flow cytometry (reference value: 14.7 +/- 1.1 %); assay type: functional; how it was run: as §1
[26] = tested on: KB; test: Induction of cell cycle arrest in human KB cells assessed as accumulation at G2/M phase at 0.25 uM after 72 hrs by propidium iodide staining based flow cytometry (reference value: 14.7 +/- 1.1 %); assay type: functional; how it was run: as §1
[27] = tested on: KB; test: Induction of apoptosis in human KB cells assessed as apoptotic cells at 1 uM after 72 hrs by Annexin V/propidium iodide staining-based flow cytometry (reference value: 4.8 +/- 2.4 %); assay type: functional; how it was run: as §3
[28] = tested on: KB; test: Induction of cell cycle arrest in human KB cells assessed as accumulation at G0/G1 phase at 0.25 uM after 72 hrs by propidium iodide staining based flow cytometry (reference value: 53.2 +/- 5.8%); assay type: functional; how it was run: as §1
[29] = tested on: KB; test: Induction of apoptosis in human KB cells assessed as necrotic cells at 1 uM after 72 hrs by Annexin V/propidium iodide staining-based flow cytometry (reference value: 3.9 +/- 0.8 %); assay type: functional; how it was run: as §3

Row | Structure (SMILES) | IC50 [1] [µM] | IC50 [2] [µM] | IC50 [3] [µM] | EC50 [4] [µM] | IC50 [5] [µM] | IC50 [6] [µM] | IC50 [7] [µM] | also measured
1 | Cc1c2ccccc2nc2c1c1cc(NC(=O)[C@@H]3CCCN3)ccc1n2CCN(C)C | 0.38 | 0.27 | 42.2 | 25.5 | 0.32 | 0.36 | 0.06 | 
2 | Cc1c2ccccc2nc2c1c1cc(NC(=O)CNC(=N)N)ccc1n2CCN(C)C | 1.23 | 1.96 |  |  | 2.31 | 3.55 | 0.82 | 
3 | Cc1c2c3cc(NC(=O)CNC(=N)N)ccc3nc-2n(C)c2ccccc12.Cl.Cl.Cl | 3.88 | 1.82 | 40.5 | 4.2 | 4.75 | 4.47 | 0.83 | Activity [8]: Dose-dependent effect; HC50 at 0.5 h [8]: 192 µM
4 | CCOc1ccc(-c2nc3ccc(-c4nc5ccc(N6CCN(C)CC6)cc5[nH]4)cc3[nH]2)cc1 |  |  | 12.1 |  |  |  |  | 
5 | Cc1c2c3ccccc3nc-2n(C)c2ccccc12 |  |  | 367 |  |  |  |  | HC50 at 0.5 h [9]: 120 µM
6 | Cc1c2ccccc2nc2c1c1cc(NC(=O)CN)ccc1n2CCN(C)C.Cl.Cl.Cl | 1.13 | 0.74 | 80.3 | 74.3 | 0.75 | 0.61 | 0.09 | Activity [8]: Dose-dependent effect; HC50 at 0.5 h [8]: 80.3 µM
7 | Cc1c2c3cc(NC(=O)[C@@H]4CCCN4C(=N)N)ccc3nc-2n(C)c2ccccc12 | 15.6 | 11 |  |  | 7.85 | 31.9 | 7.76 | 
8 | Cc1c2ccccc2nc2c1c1cc(NC(=O)[C@@H]3CCCN3C(=N)N)ccc1n2CCN(C)C | 7.37 | 6.22 |  |  | 2.06 | 13.4 | 8.31 | 
9 | Cc1c2c3cc(NC(=N)N)ccc3nc-2n(C)c2ccccc12.Cl.Cl | 0.88 | 0.14 | 71.5 | 197 | 0.06 | 66.4 | 76.9 | Activity [10]: 35.3%; fold change (FC) [11]: 5; Activity [12]: 8.2%; Activity [13]: 32.8%; Activity [14]: 43.7%; Activity [15]: 11%; Activity [16]: 62.1%; Ratio IC50 [17]: 600; Ratio IC50 [18]: 600; Activity [19]: Active; Activity [20]: 31%; Activity [21]: 29.2%; Activity [22]: 48.6%; Activity [23]: 39.8%; Activity [24]: 41.1%; Activity [25]: 18.6%; Activity [26]: 25.3%; Activity [27]: 25.7%; Activity [28]: 39.5%; Activity [29]: 12.2%
10 | Cc1c2ccccc2nc2c1c1cc(N)ccc1n2CCN(C)C | 0.86 | 0.88 | 125 | 34.2 | 0.33 | 0.56 | 0.077 | 
11 | Cc1c2ccccc2nc2c1c1cc(NC(=N)N)ccc1n2CCN(C)C.Cl.Cl.Cl.Cl | 0.87 | 3.24 | 101 | 287 | 0.81 | 30 | 9.38 | Activity [10]: 31.1%; fold change (FC) [11]: 2; Activity [12]: 5.9%; Activity [13]: 33.4%; Activity [14]: 32.5%; Activity [15]: 11%; Activity [16]: 68.1%; Activity [20]: 24.6%; Activity [21]: 43.8%; Activity [22]: 46.9%; Activity [23]: 31.6%; Activity [24]: 61.5%; Activity [25]: 19.6%; Activity [26]: 17.3%; Activity [27]: 24.4%; Activity [28]: 51.6%; Activity [29]: 7.5%
12 | Cc1c2c3cc(N)ccc3nc-2n(C)c2ccccc12 | 0.72 | 0.16 | 150 | 41 | 0.52 | 0.54 | 0.07 | 
